# Results from different studies.
# Compare with care: the assays were run in different laboratories. pIC50, pKi: −log10 of the molar value.
# Target: Mu-type opioid receptor (OPRM1, Homo sapiens, UniProt P35372)
Structure (SMILES),observed,technique,notes,endpoint,result
CN[C@]1(c2ccccc2Cl)CCCCC1=O,ligand displacement,radioligand,,pKi,5.52
CC(=O)Nc1ccccc1-c1cnc2c(c1)C[C@@]1(OCCCc3ccccc3)[C@H]3Cc4ccc(O)c5c4[C@@]1(CCN3CC1CC1)[C@H]2O5,cell-free assay,,,pKi,6.85
COc1ncccc1-c1cnn2ccc(N3CCN(C(=O)OC(C)C)CC3)nc12,cell-free assay,,,pIC50,< 4.52
CC(Cc1ccccc1)NCCC(c1ccccc1)c1ccccc1 (stereo not shown),ligand displacement,radioligand,,pIC50,5.74
Oc1cccc([C@@]23CCC[C@@H](C2)N(CCc2ccccc2)C[C@H]3O)c1 (relative stereo),cell-free assay,,,pKi,~8.30
Cc1cc(O)cc(C)c1C[C@H](N)C(=O)N1Cc2ccccc2C[C@H]1C(=O)NCC(=O)NCc1ccc(N)cc1,ligand displacement,radioligand,cell membranes,pKi,7.47
CCCO[C@@]12Cc3cc(-c4ccccc4)cnc3[C@@H]3Oc4c(O)ccc5c4[C@@]31CCN(CC1CC1)[C@@H]2C5,cell-free assay,,,pKi,6.30
CC(NCCc1ccc(O)cc1)C(O)c1ccc(O)cc1 (stereo not shown),ligand displacement,,,pIC50,5.04
CCCCCCCCC[C@@H]1CC(=O)NCC(=O)N[C@H](Cc2ccc(O)cc2)C(=O)NCC(=O)N[C@@H](Cc2ccccc2)C(=O)O1,ligand displacement,radioligand,,pIC50,4.80
Cc1ccc(CNC(=O)CNC(=O)[C@@H]2Cc3ccccc3CN2C(=O)[C@@H](N)Cc2c(C)cc(O)cc2C)cc1,ligand displacement,radioligand,cell membranes,pKi,8.43
Oc1ccc2c3c1O[C@H]1c4ncc(-c5ccccc5)cc4C[C@@]4(OCCCc5cccnc5)[C@@H](C2)N(CC2CC2)CC[C@]314,cell-free assay,,,pKi,8.40
Cc1cc(O)cc(C)c1C[C@H](N)C(=O)N1Cc2ccccc2C[C@H]1C(=O)NCC(=O)NCc1ccc([N+](=O)[O-])cc1,ligand displacement,radioligand,cell membranes,pKi,8.35
COc1ccc2c(c1)[C@]13CCCC[C@@H]1[C@H](C2)N(C)CC3,ligand displacement,radioligand,,pIC50,5.77
